SENP1 inh = human SENP1 catalytic domain inhibitors, primary screen, biochemical, FRET, uHTS | Sentrin-specific protease 1 (Homo sapiens), Q9P0U3 | recombinant SENP1 catalytic domain, CyPet-SUMO1-YPet FRET cleavage | inhibition, % at 10 µM | 0.21% of 360,000 active | AID 624204, 2012;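 active = inhibition at least 30% at 10 µM, raw YFP signal under a set limit, fluorescence ratio 0.5 to 1.5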
Target sequence (Q9P0U3 419-644 limits assumed): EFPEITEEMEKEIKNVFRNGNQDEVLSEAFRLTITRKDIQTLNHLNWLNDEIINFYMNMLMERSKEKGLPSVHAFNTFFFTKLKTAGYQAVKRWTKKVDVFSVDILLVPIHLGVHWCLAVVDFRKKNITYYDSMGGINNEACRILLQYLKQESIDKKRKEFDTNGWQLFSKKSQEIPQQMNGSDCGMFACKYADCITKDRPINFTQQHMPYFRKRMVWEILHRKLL
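Material – human SENP1 catalytic domain · Input – SENP1 enzyme, 20 pM final · Compound dosing – single concentration of 10 µM compound, 0.5% DMSO final · Timing – enzyme reaction for 50 min at room temperature, dark · Measured by – FRET fluorescence in CFP and YFP emission channels · Control set – no-enzyme wells low, DMSO-plus-enzyme wells high control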
M18AAP inhibitor = PfM18AAP inhibitors, malaria aminopeptidase, primary screen, biochemical, QFRET, recombinant enzyme; AID 1822, 2009; M18 aspartyl aminopeptidase (Plasmodium falciparum 3D7); 1.2% of 290,000 active; H-Glu-NHMec fluorogenic cleavage; inhibition, % at 7.35 µM;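 active = inhibition above the campaign mean inhibition over all tested compounds plus 3 SD, cut at about 28% in these data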
CTSL1 counter = Fasciola hepatica cathepsin L1 inhibitors, primary screen, counter-screen for PFM18AAP inhibitor project, biochemical, QFRET, fluorogenic peptide substrate; 0.49% of 300,000 active; recombinant F. hepatica cathepsin L1, Z-Leu-Arg-MCA fluorescence; AID 1906, 2009; inhibition, % at 5.96 µM;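 active = inhibition above the mean of all tested compounds plus 3 SD, set per screening campaign, cut at about 17% in these data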
HDAC3 inh = HDAC3 deacetylase inhibitors, primary screen, biochemical, fluorescence, cell-free homogeneous. Histone deacetylase 3 (Homo sapiens), O15379. recombinant HDAC3, fluorogenic peptide/trypsin coupled. inhibition, % at 8.3 µM. 0.15% of 320,000 active. AID 2718, 2010; in the data active = inhibition above about 26%, passing the limit was not always enough; inconclusive = no clear call, values can overlap the other calls
Target sequence (O15379 whole entry, looked up): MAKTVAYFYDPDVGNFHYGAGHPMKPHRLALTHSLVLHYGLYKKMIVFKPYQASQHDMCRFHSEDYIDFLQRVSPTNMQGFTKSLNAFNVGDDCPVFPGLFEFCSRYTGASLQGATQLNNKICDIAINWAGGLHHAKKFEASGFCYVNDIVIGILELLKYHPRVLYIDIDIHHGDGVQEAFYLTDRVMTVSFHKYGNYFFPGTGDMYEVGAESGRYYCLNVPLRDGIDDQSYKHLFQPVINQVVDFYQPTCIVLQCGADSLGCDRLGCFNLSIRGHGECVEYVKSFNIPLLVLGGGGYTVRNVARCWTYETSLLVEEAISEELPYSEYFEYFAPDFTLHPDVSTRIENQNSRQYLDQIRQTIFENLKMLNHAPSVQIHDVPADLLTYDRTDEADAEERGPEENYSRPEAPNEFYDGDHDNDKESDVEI
GAA850 FXN act = FXN promoter activators, primary screen, cell-based, luciferase luminescence, HEK293 lucGAA850; HEK293 lucGAA850 FXN promoter luciferase reporter, 24 h; percent of 10 µM SAHA response; activation, % at 6 µM; 0.56% of 360,000 active;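 active = activation above the average of all compounds screened plus 3 SD, cutoff fixed separately per campaign, cut at about 7.5% in these data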
AHR act = AHR activators, primary screen, cell-based, luminescence, luciferase reporter, human; Aryl hydrocarbon receptor (Homo sapiens), P35869; AHR-responsive luciferase reporter cells; activation, % at 5 µM; 2.5% of 320,000 active; AID 2796, 2010; in the data active = activation above about 47%
GAA30 FXN cntr = GAA30 FXN promoter activators, confirmation, counter-screen for GAA850 frataxin promoter activator project, cell-based, luminescence, HEK293, lucGAA30, triplicate | activation, % at 6 µM | HEK293 lucGAA30 FXN promoter luciferase, 24 h; DMSO = 0%, 5 µM ipriflavone = 100% | shares compounds with GAA850 FXN act | AID 588350, 2011 | 66% of 1,900 active;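 active = mean activation above the mean of solvent-only control wells plus 3 SD, cut at about 22% in these data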;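 also: counterscreen of GAA850 promoter hits where activity marks nonselective or luminescence artifacts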
FXN GAA850 conf = FXN GAA850 promoter activators in reporter cells, confirmation, cell-based, luminescence, HEK293 lucGAA850, triplicate. 86% of 1,900 active. shares compounds with GAA850 FXN act. HEK293 lucGAA850 FXN promoter luciferase reporter, 24 h; 100% = activation by SAHA. activation, % at 6 µM;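 active = mean activation above a set limit taken from the primary screen, cut at about 8% in these data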
Of the large screens only hits and unclear results are named; the others gave an inactive call (follow-up assays come after a bar, where shown). Rows were chosen to be rich in hits. Some 4.2% of all compounds tested hit in one or more screens of this group.

COc1ccc(/C=N\NC(=O)c2ccc(F)cc2)cc1COc1cc(F)ccc1[N+](=O)[O-]	none (no result: CTSL1 counter, AHR act)
COCCCNc1nc2c(-c3ccc(Cl)cc3)nnn2c2ccccc12	none
COc1cc(/C=C/c2ccc3cccc(O)c3n2)cc(Br)c1OC	GAA850 FXN act 9.2 | GAA30 FXN cntr inactive | FXN GAA850 conf inactive
COCCCn1cc(CN2CC(N3CCN(C4CCN(C)CC4)CC3)CS2(=O)=O)nn1 (centres undefined)	none (no result: M18AAP inhibitor, CTSL1 counter, HDAC3 inh, GAA850 FXN act, AHR act)
COc1ccccc1/C=N/NC(=O)c1cccc(OC(F)(F)C(F)F)c1	none
Cc1ccc(S(=O)(=O)N2CCOCC2)cc1NC(=O)CNC(C)c1ccccc1 (centres undefined)	none (no result: M18AAP inhibitor, CTSL1 counter)
CN1CCC(N2CCN(C3CN(C4CCCCC4)S(=O)(=O)C3)CC2)CC1 (centres undefined)	none (no result: M18AAP inhibitor, CTSL1 counter, HDAC3 inh, GAA850 FXN act, AHR act)
CSCCC(NC(=O)/C(=C/c1ccco1)NC(=O)c1ccco1)C(=O)O (centres undefined)	none (no result: M18AAP inhibitor)
CCc1ccccc1Nc1nc(N)nc(CSCC(=O)Nc2ccc(C)c(C)c2)n1	GAA850 FXN act 12 | GAA30 FXN cntr 30 | FXN GAA850 conf 16
O=C(Nc1ccc(F)cc1)c1ccc2ncsc2c1	none
COc1cccc(-c2ccc(SCc3ccccn3)nn2)c1	GAA850 FXN act 8.7 | GAA30 FXN cntr 109.6 | FXN GAA850 conf 36.3
CN(C)c1ccc(O)c2c1CC1CC3[C@@H](N(C)C)C(=O)C(C(N)=O)=C(O)[C@]3(O)C(=O)C1=C2O (some centres undefined)	GAA850 FXN act 15.0 | GAA30 FXN cntr 28.7 | FXN GAA850 conf 10.2
Cc1ccc(NC(=O)OCCN2CCN(S(=O)(=O)c3ccc(C)cc3)CCC2=O)cc1	none
Nc1c(Cl)ncnc1N/N=C/c1ccc(O)cc1	GAA850 FXN act 7.8 | GAA30 FXN cntr 52.3 | FXN GAA850 conf 13.9
CCc1nnc(NC(=O)CCC(=O)NC2CCCCCC2)s1	none
Cc1ccccc1SCCNC(=O)c1ccccc1Br	none
Cn1c(SCc2ccccc2)nc(N)c(N=O)c1=O	GAA850 FXN act 11 (no result: M18AAP inhibitor) | GAA30 FXN cntr inactive | FXN GAA850 conf 19
Cc1ccc(S(=O)(=O)NCc2ccccc2)cc1C(=O)NC1CCC(C)CC1 (centres undefined)	none
COc1ccc(CNC(=O)C2Cc3c(-c4ccccc4Oc4ccccc4)ccnc3O2)cc1OC (centres undefined)	none (no result: M18AAP inhibitor, CTSL1 counter, HDAC3 inh, AHR act)
Nc1nc(N)c2cc(CNc3ccc(Cl)c(Cl)c3)ccc2n1	none (no result: M18AAP inhibitor, CTSL1 counter, HDAC3 inh, AHR act)
Cc1cc(NC(=S)N(Cc2ccc(Br)cc2)Cc2ccc(C(=O)O)cc2)ccc1Cl	none
Cc1nc2ccc(-c3nc4ccccc4[nH]3)cc2[nH]1	GAA850 FXN act 7.8 | GAA30 FXN cntr 128.7 | FXN GAA850 conf 37.9
C=CCSc1nnc(-c2cc3c(s2)-c2ccccc2CC3)o1	GAA850 FXN act 8.7, AHR act 66 | GAA30 FXN cntr 76 | FXN GAA850 conf 28
COc1ccc(NC(=O)c2ccco2)cc1NC(=O)c1cccs1	GAA850 FXN act 9.4 | GAA30 FXN cntr 23 | FXN GAA850 conf inactive
O=C(CNC(=O)c1cccc(-n2cccc2)c1)Nc1ccccc1Br	none (no result: M18AAP inhibitor, CTSL1 counter, HDAC3 inh, AHR act)
CCCCOc1ccc(C(=O)NCC2(c3ccc(OC)cc3)CCOCC2)cc1	GAA850 FXN act 16.2 | GAA30 FXN cntr inactive | FXN GAA850 conf inactive
Clc1ccccc1CSc1ncn(-c2ccccc2)n1	GAA850 FXN act 8.4, AHR act 67.9 | GAA30 FXN cntr 104.4 | FXN GAA850 conf 35.3
O=C(NC(=S)N1CCN(c2ccccc2)CC1)c1ccc(S(=O)(=O)N2CCOCC2)cc1	none
Nc1n[nH]c(N)c1N=Nc1cccc(C(F)(F)F)c1	none
COc1cccc(NC(=O)c2nc(S(C)(=O)=O)ncc2Cl)c1	GAA850 FXN act 50 | GAA30 FXN cntr 69 | FXN GAA850 conf 27
CCc1cc(C(=O)N/N=C/c2ccc(OC)cc2)c2ccccc2n1	none
Cc1ccccc1-c1nnc(-c2cccs2)o1	GAA850 FXN act 8.0 | GAA30 FXN cntr 106 | FXN GAA850 conf 30
CCOC(=O)c1ccc(NC(=O)c2ccccc2)cc1	GAA850 FXN act 8.0 | GAA30 FXN cntr 79 | FXN GAA850 conf 33
Cc1ccc(-n2nc(C)c3c(C)onc3c2=O)cc1	none
O=C(NC(=S)NC1CCCCCC1)c1cncc(Br)c1	GAA850 FXN act 8.3 | GAA30 FXN cntr 95 | FXN GAA850 conf 33
Nc1ccccc1NC(=O)c1ccccc1N	none
Nc1c(Cl)cc(-c2csc(N3CCCC3c3nc4cc(Cl)c(Cl)cc4n3CCCO)n2)cc1Cl (centres undefined)	none (no result: M18AAP inhibitor)
O=C(Cn1cc(S(=O)(=O)Cc2ccccc2F)c2ccccc21)N1CCOCC1	none
CCCCOC(=O)c1sc2nc(N3CCOCC3)c3c(c2c1N)CC(C)(C)OC3	none
COc1ccc(/C=C2\N=C(c3ccccc3)N(c3ccc(C(=O)O)cc3)C2=O)cc1OC	GAA850 FXN act 9.3 | GAA30 FXN cntr 41 | FXN GAA850 conf 23
COc1ccc(/C=N/NC(=O)C(C)n2nnc3ccccc32)cc1OC (centres undefined)	GAA850 FXN act 8.5 | GAA30 FXN cntr inactive | FXN GAA850 conf 11
Cc1nn(Cc2ccccc2)c(C)c1NC(=O)CCCn1nc(C)c([N+](=O)[O-])c1C	GAA850 FXN act 8.4 | GAA30 FXN cntr inactive | FXN GAA850 conf inactive
COc1cc2sc3cc(NCCCN4CCOCC4)ccc3c(=O)c2cc1OC	GAA850 FXN act 9.8 (no result: M18AAP inhibitor, CTSL1 counter) | GAA30 FXN cntr 114 | FXN GAA850 conf 37
CCCN1C(=O)S/C(=C\c2ccc(N3CCOCC3)o2)C1=O	GAA850 FXN act 9.8 | GAA30 FXN cntr 95 | FXN GAA850 conf 29

Screening data deposited in PubChem by several laboratories.
